# Test results: ChEMBL document CHEMBL4689842, “EUbOPEN Chemogenomics Library wave 1” (2021)
# System: U2OS
# Test: Multiplex assay against U2OS
# Type: toxicity, cell-based
# Conditions: human
# In short: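 Live cells carried four stains from seeding: Hoechst33342, BioTracker Green Microtubule Cytoskeleton Dye, MitoTracker Red and Annexin V Alexa Fluor 680. They were imaged on a CQ1 microscope at 37°C and 5% CO2 after compound addition. Using CellPathfinder machine-learning gating, cells were split into Hoechst high-intensity objects or normal cells, normal cells into healthy, pyknosed or fragmented nuclei, and pyknosed cells into mitotic or apoptotic; tubulin, mitochondrial-mass and membrane-permeability phenotypes are per cents of healthy-nucleus cells.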
# [1] = 12 h, 0 µM, compound concentration 0 uM, replicate 1
# [2] = 12 h, 0 µM, compound concentration 0 uM, replicate 2
# [3] = 12 h, 1 µM, compound concentration 1 uM, replicate 1
# [4] = 12 h, 1 µM, compound concentration 1 uM, replicate 2
# [5] = 24 h, 0 µM, compound concentration 0 uM, replicate 1
# [6] = 24 h, 0 µM, compound concentration 0 uM, replicate 2
# [7] = 24 h, 1 µM, compound concentration 1 uM, replicate 1
# [8] = 24 h, 1 µM, compound concentration 1 uM, replicate 2
# [9] = 12 h, 10 µM, compound concentration 10 uM, replicate 1
# [10] = 12 h, 10 µM, compound concentration 10 uM, replicate 2
# [11] = 24 h, 10 µM, compound concentration 10 uM, replicate 1
# [12] = 24 h, 10 µM, compound concentration 10 uM, replicate 2
# [13] = 48 h, 1 µM, compound concentration 1 uM, replicate 1
# [14] = 48 h, 1 µM, compound concentration 1 uM, replicate 2
# [15] = 48 h, 10 µM, compound concentration 10 uM, replicate 1
# [16] = 48 h, 10 µM, compound concentration 10 uM, replicate 2
smiles,measurement,setting,value
CCNc1cc(N[C@H]2CC[C@H](O)CC2)nc(Nc2ccc3c(ccn3Cc3ccccc3)c2)n1,Population Apoptotic (%),[1],37%
same,Population Fragmented Nuclei (%),[1],14%
same,Population Healthy Nuclei (%),[1],59%
same,Population Hoechst High Intensity Objects (%),[1],6%
same,Population Membrane Permeable-Phenotype (%),[1],39%
same,Population Mitochondria Different-Phenotype (%),[1],98%
same,Population Mitotic Cells (%),[1],62%
same,Population Normal (%),[1],93%
same,Population Pyknosed Nuclei (%),[1],25%
same,Population Tubulin-Different-Phenotype (%),[1],100%
same,Total Cell Count,[1],243
same,Population Apoptotic (%),[2],62%
same,Population Fragmented Nuclei (%),[2],20%
same,Population Healthy Nuclei (%),[2],57%
same,Population Hoechst High Intensity Objects (%),[2],7%
same,Population Membrane Permeable-Phenotype (%),[2],69%
same,Population Mitochondria Different-Phenotype (%),[2],100%
same,Population Mitotic Cells (%),[2],37%
same,Population Normal (%),[2],92%
same,Population Pyknosed Nuclei (%),[2],22%
same,Total Cell Count,[2],117
same,Population Apoptotic (%),[3],64%
same,Population Fragmented Nuclei (%),[3],4%
same,Population Healthy Nuclei (%),[3],81%
same,Population Hoechst High Intensity Objects (%),[3],1%
same,Population Membrane Permeable-Phenotype (%),[3],33%
same,Population Mitochondria Different-Phenotype (%),[3],30%
same,Population Mitotic Cells (%),[3],35%
same,Population Normal (%),[3],98%
same,Population Pyknosed Nuclei (%),[3],13%
same,Population Tubulin-Different-Phenotype (%),[3],88%
same,Total Cell Count,[3],129
same,Population Apoptotic (%),[4],42%
same,Population Fragmented Nuclei (%),[4],11%
same,Population Healthy Nuclei (%),[4],75%
same,Population Hoechst High Intensity Objects (%),[4],11%
same,Population Membrane Permeable-Phenotype (%),[4],18%
same,Population Mitochondria Different-Phenotype (%),[4],55%
same,Population Mitotic Cells (%),[4],57%
same,Population Normal (%),[4],88%
same,Population Tubulin-Different-Phenotype (%),[4],76%
same,Total Cell Count,[4],120
same,Population Apoptotic (%),[5],65%
same,Population Fragmented Nuclei (%),[5],14%
same,Population Healthy Nuclei (%),[5],46%
same,Population Hoechst High Intensity Objects (%),[5],4%
same,Population Membrane Permeable-Phenotype (%),[5],83%
same,Population Mitotic Cells (%),[5],34%
same,Population Normal (%),[5],95%
same,Population Pyknosed Nuclei (%),[5],39%
same,Population Tubulin-Different-Phenotype (%),[5],99%
same,Total Cell Count,[5],273
same,Population Apoptotic (%),[6],71%
same,Population Fragmented Nuclei (%),[6],23%
same,Population Healthy Nuclei (%),[6],47%
same,Population Hoechst High Intensity Objects (%),[6],10%
same,Population Membrane Permeable-Phenotype (%),[6],92%
same,Population Mitochondria Different-Phenotype (%),[6],100%
same,Population Mitotic Cells (%),[6],28%
same,Population Normal (%),[6],89%
same,Population Pyknosed Nuclei (%),[6],29%
same,Population Tubulin-Different-Phenotype (%),[6],100%
same,Total Cell Count,[6],121
same,Population Apoptotic (%),[7],33%
same,Population Fragmented Nuclei (%),[7],9%
same,Population Healthy Nuclei (%),[7],77%
same,Population Hoechst High Intensity Objects (%),[7],2%
same,Population Membrane Permeable-Phenotype (%),[7],22%
same,Population Mitochondria Different-Phenotype (%),[7],42%
same,Population Mitotic Cells (%),[7],66%
same,Population Normal (%),[7],97%
same,Population Pyknosed Nuclei (%),[7],12%
same,Population Tubulin-Different-Phenotype (%),[7],69%
same,Total Cell Count,[7],167
same,Population Apoptotic (%),[8],70%
same,Population Fragmented Nuclei (%),[8],14%
same,Population Healthy Nuclei (%),[8],71%
same,Population Hoechst High Intensity Objects (%),[8],9%
same,Population Membrane Permeable-Phenotype (%),[8],23%
same,Population Mitochondria Different-Phenotype (%),[8],53%
same,Population Mitotic Cells (%),[8],29%
same,Population Normal (%),[8],90%
same,Population Pyknosed Nuclei (%),[8],14%
same,Population Tubulin-Different-Phenotype (%),[8],65%
same,Total Cell Count,[8],132
O=C(Nc1ccc(-c2ccnc(Nc3ccc(N4CCOCC4)cc3)n2)cc1)[C@@H]1CCCN1,Population Apoptotic (%),[3],45%
same,Population Fragmented Nuclei (%),[3],11%
same,Population Healthy Nuclei (%),[3],76%
same,Population Hoechst High Intensity Objects (%),[3],3%
same,Population Membrane Permeable-Phenotype (%),[3],6%
same,Population Mitochondria Different-Phenotype (%),[3],10%
same,Population Mitotic Cells (%),[3],55%
same,Population Normal (%),[3],96%
same,Population Pyknosed Nuclei (%),[3],11%
same,Population Tubulin-Different-Phenotype (%),[3],16%
same,Total Cell Count,[3],100
same,Population Apoptotic (%),[4],33%
same,Population Fragmented Nuclei (%),[4],13%
same,Population Hoechst High Intensity Objects (%),[4],7%
same,Population Membrane Permeable-Phenotype (%),[4],4%
same,Population Mitotic Cells (%),[4],66%
same,Population Normal (%),[4],92%
same,Population Pyknosed Nuclei (%),[4],10%
same,Population Tubulin-Different-Phenotype (%),[4],10%
same,Total Cell Count,[4],65
same,Population Apoptotic (%),[9],62%
same,Population Fragmented Nuclei (%),[9],13%
same,Population Healthy Nuclei (%),[9],66%
same,Population Hoechst High Intensity Objects (%),[9],7%
same,Population Membrane Permeable-Phenotype (%),[9],12%
same,Population Mitochondria Different-Phenotype (%),[9],74%
same,Population Mitotic Cells (%),[9],37%
same,Population Normal (%),[9],92%
same,Population Pyknosed Nuclei (%),[9],20%
same,Population Tubulin-Different-Phenotype (%),[9],97%
same,Total Cell Count,[9],176
same,Population Apoptotic (%),[10],77%
same,Population Fragmented Nuclei (%),[10],7%
same,Population Healthy Nuclei (%),[10],77%
same,Population Hoechst High Intensity Objects (%),[10],5%
same,Population Membrane Permeable-Phenotype (%),[10],8%
same,Population Mitochondria Different-Phenotype (%),[10],28%
same,Population Mitotic Cells (%),[10],22%
same,Population Normal (%),[10],94%
same,Population Pyknosed Nuclei (%),[10],14%
same,Population Tubulin-Different-Phenotype (%),[10],44%
same,Total Cell Count,[10],65
same,Population Apoptotic (%),[7],41%
same,Population Fragmented Nuclei (%),[7],8%
same,Population Healthy Nuclei (%),[7],76%
same,Population Hoechst High Intensity Objects (%),[7],3%
same,Population Membrane Permeable-Phenotype (%),[7],7%
same,Population Mitochondria Different-Phenotype (%),[7],9%
same,Population Mitotic Cells (%),[7],58%
same,Population Normal (%),[7],96%
same,Population Pyknosed Nuclei (%),[7],15%
same,Population Tubulin-Different-Phenotype (%),[7],10%
same,Total Cell Count,[7],90
same,Population Apoptotic (%),[8],60%
same,Population Fragmented Nuclei (%),[8],7%
same,Population Healthy Nuclei (%),[8],85%
same,Population Hoechst High Intensity Objects (%),[8],6%
same,Population Membrane Permeable-Phenotype (%),[8],3%
same,Population Mitochondria Different-Phenotype (%),[8],19%
same,Population Mitotic Cells (%),[8],40%
same,Population Normal (%),[8],93%
same,Population Pyknosed Nuclei (%),[8],7%
same,Total Cell Count,[8],63
same,Population Apoptotic (%),[11],60%
same,Population Fragmented Nuclei (%),[11],12%
same,Population Healthy Nuclei (%),[11],65%
same,Population Hoechst High Intensity Objects (%),[11],7%
same,Population Membrane Permeable-Phenotype (%),[11],17%
same,Population Mitochondria Different-Phenotype (%),[11],80%
same,Population Mitotic Cells (%),[11],39%
same,Population Normal (%),[11],92%
same,Population Pyknosed Nuclei (%),[11],21%
same,Population Tubulin-Different-Phenotype (%),[11],97%
same,Total Cell Count,[11],198
same,Population Apoptotic (%),[12],58%
same,Population Fragmented Nuclei (%),[12],18%
same,Population Healthy Nuclei (%),[12],64%
same,Population Hoechst High Intensity Objects (%),[12],1%
same,Population Membrane Permeable-Phenotype (%),[12],13%
same,Population Mitochondria Different-Phenotype (%),[12],17%
same,Population Mitotic Cells (%),[12],41%
same,Population Normal (%),[12],98%
same,Population Pyknosed Nuclei (%),[12],17%
same,Population Tubulin-Different-Phenotype (%),[12],22%
same,Total Cell Count,[12],72
same,Population Apoptotic (%),[13],36%
same,Population Fragmented Nuclei (%),[13],5%
same,Population Hoechst High Intensity Objects (%),[13],1%
same,Population Membrane Permeable-Phenotype (%),[13],4%
same,Population Mitochondria Different-Phenotype (%),[13],8%
same,Population Mitotic Cells (%),[13],63%
same,Population Normal (%),[13],98%
same,Population Pyknosed Nuclei (%),[13],13%
same,Population Tubulin-Different-Phenotype (%),[13],13%
same,Total Cell Count,[13],94
same,Population Apoptotic (%),[14],0%
same,Population Fragmented Nuclei (%),[14],10%
same,Population Healthy Nuclei (%),[14],80%
same,Population Hoechst High Intensity Objects (%),[14],5%
same,Population Membrane Permeable-Phenotype (%),[14],5%
same,Population Mitochondria Different-Phenotype (%),[14],12%
same,Population Mitotic Cells (%),[14],100%
same,Population Normal (%),[14],94%
same,Population Pyknosed Nuclei (%),[14],9%
same,Population Tubulin-Different-Phenotype (%),[14],16%
same,Total Cell Count,[14],61
same,Population Apoptotic (%),[15],67%
same,Population Fragmented Nuclei (%),[15],24%
same,Population Healthy Nuclei (%),[15],48%
same,Population Hoechst High Intensity Objects (%),[15],6%
same,Population Membrane Permeable-Phenotype (%),[15],18%
same,Population Mitochondria Different-Phenotype (%),[15],53%
same,Population Mitotic Cells (%),[15],32%
same,Population Normal (%),[15],93%
same,Population Pyknosed Nuclei (%),[15],26%
same,Population Tubulin-Different-Phenotype (%),[15],86%
same,Total Cell Count,[15],289
same,Population Apoptotic (%),[16],60%
same,Population Fragmented Nuclei (%),[16],9%
same,Population Healthy Nuclei (%),[16],70%
same,Population Hoechst High Intensity Objects (%),[16],8%
same,Population Membrane Permeable-Phenotype (%),[16],28%
same,Population Mitochondria Different-Phenotype (%),[16],32%
same,Population Mitotic Cells (%),[16],40%
same,Population Normal (%),[16],91%
same,Population Pyknosed Nuclei (%),[16],20%
same,Population Tubulin-Different-Phenotype (%),[16],23%
same,Total Cell Count,[16],125
